# Experimental data published in PMC12518644 (Scientific Reports, 2025).
# Tested on: MDA-MB-231 BC cell line
# Assay: MTT cytotoxicity assay on MDA-MB-231 breast cancer cells
# Type: cell-based
# Settings: Homo sapiens, MDA-MB-231, 48 h, read-out: IC50 Values, MDA-MB-231, MTT, 48 h
# Method in brief: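 Cells grown in DMEM with 10% FBS and 1% antibiotics (100 U/ml penicillin), seeded at 1.0 × 10^4 cells/well, and incubated 24 h at 37 °C under 5% CO2. Medium then replaced with test compound at 6.5, 12.5, 25 or 50 µM for 48 h. MTT (5 mg/mL solution) added for 4 h, formazan dissolved in DMSO, and absorbance read at 570 nm. IC50 derived from dose-response.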
compound,measurement,value
"Cc1ccc(S(=O)(=O)n2cc(/C=N/NC(=O)c3cccc4ccccc34)c3ccccc32)cc1 [Compound 5p, (E )-N’ -[(1-Tosyl-1 H -indol-3-yl)methylene]−1-naphthohydrazide]",IC50,18.1 ± 0.2 µM
